Assay results from different studies.
Protocols differ between the studies behind these lines.
Target: Tau-tubulin kinase 2 (TTBK2, Homo sapiens, UniProt Q6IQ55)
Read-out: enzyme activity
Action: inhibitor

| Compound | method | concentration | endpoint | result |
| --- | --- | --- | --- | --- |
| COc1cc(Cl)c(C(=O)N[C@@H](CN[C@H]2CC[C@@H](N)CC2)Cc2ccc(C#N)cc2)cc1-c1ccc(CN[C@H](C)c2ccc(C)cc2)o1 | – | 1 µM | remaining activity | 96% |
| CC(C)(C)c1nc(-c2cccc(NS(=O)(=O)c3c(F)cccc3F)c2F)c(-c2ccnc(N)n2)s1 | radiometric | 1 µM | remaining activity | 104% |
| O=C(Nc1cnn(-c2csc(C(=O)NC3COC3)c2)c1)Nc1ccccc1Cl | – | 5 µM | remaining activity | 107% |
| Cc1ccc(C(=O)NCc2ccsc2)cc1C#Cc1cn(C(C)C)c2ncnc(N)c12 | – | 1 µM | activity vs control | 87% |
| COc1cc(/C=C/C(=O)CC(=O)/C=C/c2ccc(O)c(OC)c2)ccc1O | – | 1 µM | activity vs control | 115% |
| COc1cc(Nc2cnc(C#N)c(O[C@H](C)CN(C)C)n2)ncc1-c1cnn(C)c1 | radiometric | 1 µM | remaining activity | 100% |
| CC(C)(C)c1nc2c(s1)c1nc(N)ncc1c1ccc(NS(=O)(=O)c3c(F)cccc3F)c(F)c12 | radiometric | 1 µM | remaining activity | 104% |
| CN1CC(Oc2cnc(C#N)cc2-c2ccn3nc(NC(=O)C4CC4)cc3c2)C1 | – | 1 µM | inhibition | 13% |
| CC(C)(O)[C@H]1CC[C@H](Nc2ccc3ncc(-c4cccc(C(F)(F)F)c4)n3n2)CC1 | – | 1 µM | remaining activity | 94.4% |
| O=C(Nc1cnn(-c2csc(C(=O)NC3COC3)c2)c1)Nc1c(F)cccc1Cl | – | 5 µM | remaining activity | 104% |
| FC(F)(F)Oc1cccc(-c2cnc3ccc(-c4ccncc4)nn23)c1 | radiometric | 1 µM | activity vs control | 96% |
